Consider 6 molecules from ChEMBL document CHEMBL3228012, “Actinomycin D oxazinones as improved antitumor agents” (1979).

Assay [1] deals with Calf thymus DNA. Kind of assay: Binding affinity to calf thymus DNA in 0.01 M phosphate buffer at pH 7 at 20 degC incubated for 5 mins. As to conditions: Bos taurus. The format is nucleic-acid assay. In outline:
(§1)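 Compounds were mixed with calf thymus DNA, and binding was monitored by difference absorption spectra with and without DNA. Binding to DNA was judged from a bathochromic shift of λmax with hypochromicity.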

For assay [2], the system named is Calf thymus DNA. Kind of assay: Binding affinity to calf thymus DNA in 0.15 M NaCl-0.01 M sodium phosphate buffer at pH 7.3 at 37 degC incubated for 5 mins. Format: nucleic-acid assay. As to conditions: Bos taurus. In short, it runs like this: as §1
Assay [3] deals with Calf thymus DNA. The experiment in a line: Binding affinity to calf thymus DNA in 0.15 M NaCl-0.01 M sodium phosphate buffer at pH 7.3 at 37 degC incubated for 30 mins. The format is nucleic-acid assay. As to conditions: Bos taurus. In outline:
as §1

In assay [4] the test system is CCRF-CEM. Kind of assay: Antitumor activity against human CCRF-CEM cells assessed as growth inhibition after 48 hrs. The format is functional. As to conditions: read-out: ID50 (the source's name). In short, it runs like this:
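Human leukemic lymphoblasts were grown in continuous spinner suspension culture. Compounds were exposed for 48 h. ID50 was taken as the concentration in ng/mL giving 50% growth inhibition.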

Assay [5] relates to Calf thymus DNA. Kind of assay: Binding affinity to calf thymus DNA in 0.15 M NaCl-0.01 M phosphate buffer at pH 7.3 at 37 degC incubated for 30 mins. As to conditions: Bos taurus.
In assay [6] the test system is P388. Kind of assay: Antitumor activity against mouse P388 cells allografted in mouse BDF1 mouse assessed as increase in survival >50 days at 150 ug/kg, ip for 4 days.
In assay [7] the test system is P388. The experiment in a line: Antitumor activity against mouse P388 cells allografted in mouse BDF1 mouse assessed as increase in survival time of mouse at 150 ug/kg, ip for 4 days relative to untreated control. As to conditions: 96 h.
For assay [8], the system named is P388. Kind of assay: Antitumor activity against mouse P388 cells allografted in mouse BDF1 mouse assessed as increase in survival >50 days at 75 ug/kg, ip for 4 days.
The subject of assay [9] is P388. The experiment in a line: Antitumor activity against mouse P388 cells allografted in mouse BDF1 mouse assessed as increase in survival >50 days at 300 ug/kg, ip for 4 days.
Assay [10] deals with P388. Kind of assay: Antitumor activity against mouse P388 cells allografted in mouse BDF1 mouse assessed as survival time of mouse at 75 ug/kg, ip for 4 days (reference value: 11.5 days).
For assay [11], the system named is P388. Kind of assay: Antitumor activity against mouse P388 cells allografted in mouse BDF1 mouse assessed as survival time of mouse at 150 ug/kg, ip for 4 days (reference value: 11.5 days).
The test system of assay [12] is P388. The experiment in a line: Antitumor activity against mouse P388 cells allografted in mouse BDF1 mouse assessed as survival time of mouse at 300 ug/kg, ip for 4 days (reference value: 11.5 days).
Assay [13] relates to P388. The experiment in a line: Antitumor activity against mouse P388 cells allografted in mouse BDF1 mouse assessed as complete suppression of tumor on day 307 at 150 ug/kg, ip for 4 days.
Assay [14] concerns P388. Kind of assay: Antitumor activity against mouse P388 cells allografted in mouse BDF1 mouse assessed as increase in survival time of mouse at 75 ug/kg, ip for 4 days relative to untreated control. As to conditions: 96 h.
The test system of assay [15] is P388. The experiment in a line: Antitumor activity against mouse P388 cells allografted in mouse BDF1 mouse assessed as increase in survival time of mouse at 300 ug/kg, ip for 4 days relative to untreated control. As to conditions: 96 h.
Assay [16] concerns P388. The experiment in a line: Antitumor activity against mouse P388 cells allografted in mouse BDF1 mouse assessed as increase in survival >50 days at 50 ug/kg, ip for 4 days.
The subject of assay [17] is P388. Kind of assay: Antitumor activity against mouse P388 cells allografted in mouse BDF1 mouse assessed as survival time of mouse at 50 ug/kg, ip for 4 days (reference value: 11.5 days).
The subject of assay [18] is P388. Kind of assay: Antitumor activity against mouse P388 cells allografted in mouse BDF1 mouse assessed as increase in survival time of mouse at 50 ug/kg, ip for 4 days relative to untreated control. As to conditions: 96 h.

SMILES strings stand for the structures. ≈ marks a conversion by molar mass, not a printed value. Calls of active or inactive are those of the source. The rule behind the calls is not given here. Starred links: 1 amine or outer side, 2 acyl side, 3 side chain; linkers in the order of their positions; H or OH if unused. Positions of bridges follow the written chain, without caps; N, C: chain ends. Non-standard residues stand in square brackets, D forms with d. Residues, ends and D or L forms follow the SMILES beside them. Chains are numbered I, II in the order given. Actinocin(1to9) = Cc1c2oc3c(C)ccc(C(=O)[*:2])c3nc-2c(C(=O)[*:1])c(N)c1=O; NMeV = CN[C@H](C(=O)O)C(C)C; Sar = CNCC(=O)O

For `Cc1ccc(C(=O)N[C@@H]2C(=O)N[C@H](C(C)C)C(=O)N3CCC[C@H]3C(=O)N(C)CC(=O)N(C)[C@@H](C(C)C)C(=O)O[C@@H]2C)c2c1Oc1c(c(C(=O)N[C@@H]3C(=O)N[C@H](C(C)C)C(=O)N4CCC[C@H]4C(=O)N(C)CC(=O)N(C)[C@@H](C(C)C)C(=O)O[C@@H]3C)c3ncc(=O)oc3c1C)N2`, the result in [1], in [2] and in [6] was inactive. The result in assay [3] and in [5] was Active. Besides, the IC50 in [4] was determined as 0.024 µg/mL (≈ 18.5 nM). Also, the Percent increase in survival time vs untreated control at 0.15 mg/kg in assay [7] was found to be 169%.

`CCc1nc2c(C(=O)N[C@@H]3C(=O)N[C@H](C(C)C)C(=O)N4CCC[C@H]4C(=O)N(C)CC(=O)N(C)[C@@H](C(C)C)C(=O)O[C@@H]3C)c3c(c(C)c2oc1=O)Oc1c(C)ccc(C(=O)N[C@@H]2C(=O)N[C@H](C(C)C)C(=O)N4CCC[C@H]4C(=O)N(C)CC(=O)N(C)[C@@H](C(C)C)C(=O)O[C@@H]2C)c1N3`: the outcome in assay [1], in [2], in assay [8] and in [9] was inactive. Moreover, the result in assay [3], in assay [5] and in assay [13] was Active. The IC50 in assay [4] was determined as 0.012 µg/mL (≈ 9.07 nM). Further, the figures for the MST in assay [10], in [11] and in assay [12] were 29 days, 35 days and 26 days, respectively. Moreover, in assay [14], the survival at 0.075 mg/kg was 152%. The Percent increase in survival time vs untreated control at 0.15 mg/kg in assay [7] is 204%. Besides, the survival at 0.3 mg/kg in assay [15] was found to be 126%.

For the molecule `Cc1ccc(C(=O)N[C@@H]2C(=O)N[C@H](C(C)C)C(=O)N3CCC[C@H]3C(=O)N(C)CC(=O)N(C)[C@@H](C(C)C)C(=O)O[C@@H]2C)c2c1Oc1c(c(C(=O)N[C@@H]3C(=O)N[C@H](C(C)C)C(=O)N4CCC[C@H]4C(=O)N(C)CC(=O)N(C)[C@@H](C(C)C)C(=O)O[C@@H]3C)c3nc(C)c(=O)oc3c1C)N2`, the result in assay [1], in assay [2] and in [6] was inactive. For the same molecule, the result in assay [3] and in assay [5] was Active. Moreover, the IC50 in assay [4] was found to be 0.012 µg/mL (≈ 9.16 nM). The Percent increase in survival time vs untreated control at 0.15 mg/kg in [7] worked out at 155%.

Consider `Cc1c2oc3c(C)ccc(C(=O)N[C@@H]4C(=O)N[C@H](C(C)C)C(=O)N5CCC[C@H]5C(=O)N(C)CC(=O)N(C)[C@@H](C(C)C)C(=O)O[C@@H]4C)c3nc-2c(C(=O)N[C@@H]2C(=O)N[C@H](C(C)C)C(=O)N3CCC[C@H]3C(=O)N(C)CC(=O)N(C)[C@@H](C(C)C)C(=O)O[C@@H]2C)c(N)c1=O` [DACTINOMYCIN] (I: T[dV]P[Sar][NMeV] / II: T[dV]P[Sar][NMeV]; ester I:1-I:C, II:1-II:C; linker I:N-II:N via Actinocin(1to9)), for which, in [4], the IC50 was determined as 0.01 µg/mL (≈ 7.97 nM). Besides, the outcome in assay [8], in [16] and in assay [6] was inactive. The MST in [17] amounted to 28 days; in [10], 30 days; in [11] it was 8 days. For the same molecule, in assay [14], the survival at 0.075 mg/kg was 149%. For the same molecule, the survival at 0.05 mg/kg in assay [18] turned out to be 141%. Further, the survival at 0.15 mg/kg in [7] was -31%.

`Cc1ccc(C(=O)N[C@@H]2C(=O)N[C@H](C(C)C)C(=O)N3CCC[C@H]3C(=O)N(C)CC(=O)N(C)[C@@H](C(C)C)C(=O)O[C@@H]2C)c2c1Oc1c(c(C(=O)N[C@@H]3C(=O)N[C@H](C(C)C)C(=O)N4CCC[C@H]4C(=O)N(C)CC(=O)N(C)[C@@H](C(C)C)C(=O)O[C@@H]3C)c3nc(CC(=O)O)c(=O)oc3c1C)N2`: the outcome in assay [1], in assay [2] and in assay [6] was inactive. Moreover, the result in assay [3] and in assay [5] was Active. Moreover, in assay [4], the IC50 was found to be 0.012 µg/mL (≈ 8.87 nM). The Percent increase in survival time vs untreated control at 0.15 mg/kg in [7] stood at 140%.

As for `Cc1ccc(C(=O)N[C@@H]2C(=O)N[C@H](C(C)C)C(=O)N3CCC[C@H]3C(=O)N(C)CC(=O)N(C)[C@@H](C(C)C)C(=O)O[C@@H]2C)c2c1Oc1c(c(C(=O)N[C@@H]3C(=O)N[C@H](C(C)C)C(=O)N4CCC[C@H]4C(=O)N(C)CC(=O)N(C)[C@@H](C(C)C)C(=O)O[C@@H]3C)c3nc(CCC(=O)O)c(=O)oc3c1C)N2`, the result in assay [1], in assay [2] and in assay [9] was inactive. Also, the outcome in [3] and in [5] was Active. Besides, the IC50 in assay [4] came to 0.028 µg/mL (≈ 20.5 nM). The survival at 0.3 mg/kg in [15] was found to be 159%.
